# According to ChEMBL document CHEMBL2177088, “Melittin suppresses VEGF-A-induced tumor growth by blocking VEGFR-2 and the COX-2-mediated MAPK signaling pathway” (J Nat Prod, 2012):
# The source made the active and inactive calls. The calls are words filed in the database; no cut-off is given here.
# Legend:
# [1] = Cytotoxicity against HUVEC assessed as cell viability at 10 uM after 48 hrs by MTT assay relative to control; type: cell-based; conditions: human, HUVEC cells; read-out: Activity
# Procedure, shortened: (§1)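 Native (non-transfected) HUVECs were seeded at 1 × 10^4 cells/well on 0.1% gelatin in complete M199 for 24 h. They were then exposed to 1, 5, 10, 20 or 40 μM in serum-free M199 for 48 h at 37 °C. MTT was added for 3 h and formazan dissolved in 2-propanol. After centrifugation, supernatant absorbance was read at 570 nm and expressed as % of control. Three independent experiments in triplicate.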
# HUVEC [2] = experiment: Down regulation of VEGFR2 expression in VEGFA-stimulated HUVEC at 5 to 20 uM after 24 hrs by Western blot analysis; type: functional, cell-based; conditions: Homo sapiens
# [3] = Cytotoxicity against HUVEC assessed as cell viability at 40 uM after 48 hrs by MTT assay relative to control; type: cell-based; conditions: human, HUVEC cells; read-out: Activity; procedure, shortened: as §1
# HUVEC [4] = experiment: Down regulation of VEGFR2 expression in HUVEC at 5 to 20 uM after 24 hrs by Western blot analysis; type: functional, cell-based; conditions: Homo sapiens
# HUVEC [5] = experiment: Down regulation of COX2 expression in VEGFA-stimulated HUVEC at 5 to 20 uM after 24 hrs by Western blot analysis; type: functional, cell-based; conditions: Homo sapiens
# [6] = tested on: Lewis lung carcinoma cell line; experiment: Antitumor activity against VEGFA-stimulated mouse highly metastatic LLC cells xenografted in C57BL/6 mouse assessed as reduction of tumor weight at 0.5 mg/kg, […] relative to control; type: functional; set-up: scale not given: the % may be the effect or the level left; conditions: route subcutaneous
# HUVEC [7] = experiment: Inhibition of VEGFA-stimulated VEGF production in HUVEC at 5 to 20 uM after 24 hrs by enzyme immunoassay; type: functional, cell-based; conditions: Homo sapiens
# [8] = biological target: Mitogen-activated protein kinase; ERK1/ERK2 (Homo sapiens) (UniProt P27361+P28482); experiment: Inhibition of VEGFA-stimulated ERK1/2 phosphorylation in HUVEC by Western blot analysis; type: protein assay
# Mitogen-activated protein kinase; ERK1/ERK2 (Homo sapiens), sequence (P27361 whole entry, looked up): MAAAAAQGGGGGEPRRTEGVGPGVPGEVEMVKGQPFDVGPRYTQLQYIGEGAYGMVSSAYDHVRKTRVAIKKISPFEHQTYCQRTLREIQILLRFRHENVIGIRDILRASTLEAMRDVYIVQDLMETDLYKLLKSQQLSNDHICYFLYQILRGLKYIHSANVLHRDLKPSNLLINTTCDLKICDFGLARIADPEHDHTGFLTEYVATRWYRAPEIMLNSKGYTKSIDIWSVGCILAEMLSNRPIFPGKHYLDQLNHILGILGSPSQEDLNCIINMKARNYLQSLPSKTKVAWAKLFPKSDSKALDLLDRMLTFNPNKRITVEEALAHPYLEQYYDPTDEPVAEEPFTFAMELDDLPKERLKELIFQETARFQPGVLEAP
# Mitogen-activated protein kinase; ERK1/ERK2 (Homo sapiens), sequence (P28482 whole entry, looked up): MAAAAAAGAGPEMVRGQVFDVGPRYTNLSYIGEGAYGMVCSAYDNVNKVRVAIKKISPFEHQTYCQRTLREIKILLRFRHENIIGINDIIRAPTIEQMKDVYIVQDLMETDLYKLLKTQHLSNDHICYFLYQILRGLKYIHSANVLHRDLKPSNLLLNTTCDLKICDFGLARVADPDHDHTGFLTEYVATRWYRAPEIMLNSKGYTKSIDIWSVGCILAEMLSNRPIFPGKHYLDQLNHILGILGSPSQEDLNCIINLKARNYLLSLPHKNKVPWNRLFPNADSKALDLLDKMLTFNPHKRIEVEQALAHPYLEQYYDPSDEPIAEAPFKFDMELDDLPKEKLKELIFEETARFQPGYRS
# Procedure, shortened: (§2)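 VEGF-A-HUVECs exposed to 1, 5 or 10 μM were lysed with protease and phosphatase inhibitors (1 mM NaF, 1 mM Na3VO4). Lysates (10 μg/lane) were run on 10% SDS-PAGE and immunoblotted (1:1000) for phospho- and total ERK1/2, JNK and p38, detected by HRP-ECL.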
# [9] = biological target: T1, MAP kinase p38 (Homo sapiens) (UniProt O15264+Q15759+Q16539+P53778); experiment: Increase of VEGFA-stimulated p38 phosphorylation in HUVEC by Western blot analysis in presence of p38 inhibitor SB203580; type: protein assay
# Procedure, shortened: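 VEGF-A-HUVECs were pretreated 30 min with SB203580 before the compound was added. Lysates with phosphatase inhibitors (10 μg/lane) were separated by 10% SDS-PAGE and immunoblotted (1:1000) for phospho-p38 and total p38, detected by HRP-ECL.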
# Mus musculus [10] = experiment: Toxicity in VEGFA-stimulated mouse highly metastatic LLC cells xenografted C57BL/6 mouse assessed as reduction of body weight at 0.5 to 5 mg/kg, sc qd for 18 days; type: organism-based; set-up: dose 0.5-5 mg/kg, route subcutaneous; conditions: in vivo, 432 h
# Procedure, shortened: (§3)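 C57BL/6 mice bearing sc right-flank VEGF-A-hm LLC tumours (1 × 10^6 cells) were dosed sc at 0.5 or 5 mg/kg from day 12 after inoculation, over the 18-day growth study. Animals were monitored for body weight loss, lethargy, hair loss and mortality.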
# Mus musculus [11] = experiment: Toxicity in VEGFA-stimulated mouse highly metastatic LLC cells xenografted C57BL/6 mouse assessed as hair loss at 0.5 to 5 mg/kg, sc qd for 18 days; type: organism-based; set-up: dose 0.5-5 mg/kg, route subcutaneous; conditions: in vivo, 432 h; procedure, shortened: as §3
# HUVEC [12] = experiment: Antiangiogenic activity against VEGFA-stimulated capillary differentiation in HUVEC after 18 hrs by matrigel assay; type: functional, cell-based; conditions: Homo sapiens
# Procedure, shortened: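 VEGF-A-HUVECs (HUVECs stably transfected with pcDNA3.1 carrying mouse VEGF-A164, G418-selected) were plated at 1 × 10^5 cells on polymerised growth factor-reduced Matrigel (5 mg/mL) with 5, 10 or 20 μM. They were incubated 18 h at 37 °C, 5% CO2, then washed, fixed and photographed (100×). Tube area per random field was quantified by image analysis. Three experiments in triplicate; IC50 read from the dose curve.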
# Mus musculus [13] = experiment: Toxicity in VEGFA-stimulated mouse highly metastatic LLC cells xenografted C57BL/6 mouse assessed as hair loss at 0.5 to 5 mg/kg, sc qd for 7 days; type: organism-based; set-up: dose 0.5-5 mg/kg, route subcutaneous; conditions: in vivo, 168 h
# [14] = tested on: Lewis lung carcinoma cell line; experiment: Antitumor activity against VEGFA-stimulated mouse highly metastatic LLC cells xenografted in C57BL/6 mouse assessed as tumor growth inhibition at 5 mg/kg, […] relative to control; type: functional; conditions: sc, 432 h, route subcutaneous, read-out: TGI
# [15] = biological target: T1, MAP kinase p38 (Homo sapiens); experiment: Increase of VEGFA-stimulated p38 phosphorylation in HUVEC by Western blot analysis; type: protein assay; procedure, shortened: as §2
# [16] = biological target: c-Jun N-terminal kinase, JNK (Homo sapiens) (UniProt P45983+P53779+P45984); experiment: Inhibition of VEGFA-stimulated JNK phosphorylation in HUVEC by Western blot analysis; type: cell-based; procedure, shortened: as §2
# [17] = Cytotoxicity against HUVEC assessed as cell viability at 20 uM after 48 hrs by MTT assay relative to control; type: cell-based; conditions: human, HUVEC cells; read-out: Activity; procedure, shortened: as §1
# HUVEC [18] = experiment: Down regulation of COX2 expression in HUVEC at 5 to 20 uM after 24 hrs by Western blot analysis; type: functional, cell-based; conditions: Homo sapiens
# HUVEC [19] = experiment: Antiangiogenic activity against VEGFA-stimulated cell proliferation in HUVEC after 48 hrs by BrdU incorporation assay; type: functional, cell-based; conditions: Homo sapiens
# [20] = tested on: Lewis lung carcinoma cell line; experiment: Antiangiogenic activity against VEGFA-stimulated mouse highly metastatic LLC cells xenografted in C57BL/6 mouse assessed as reduction of vessel formation at 5 mg/kg, sc qd for 7 days relative to control; type: functional; set-up: scale not given: the % may be the effect or the level left; conditions: route subcutaneous
# Procedure, shortened: (§4)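 VEGF-A-hm LLC cells (5 × 10^5 in 50 μL) were inoculated intradermally into the back skin of mice. Compound was given sc at 0.5 or 5 mg/kg/day for 7 days, starting day 3 after inoculation. Mice were killed on day 10 and the inoculated skin separated from underlying tissue. Only vessels directly supplying the tumour were counted under a dissecting microscope; reduction is versus untreated control.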
# Mus musculus [21] = experiment: Toxicity in VEGFA-stimulated mouse highly metastatic LLC cells xenografted C57BL/6 mouse assessed as mortality at 0.5 to 5 mg/kg, sc qd for 7 days; type: organism-based; set-up: dose 0.5-5 mg/kg, route subcutaneous; conditions: in vivo, 168 h
# Mus musculus [22] = experiment: Toxicity in VEGFA-stimulated mouse highly metastatic LLC cells xenografted C57BL/6 mouse assessed as lethargy at 0.5 to 5 mg/kg, sc qd for 18 days; type: organism-based; set-up: dose 0.5-5 mg/kg, route subcutaneous; conditions: in vivo, 432 h; procedure, shortened: as §3
# Mus musculus [23] = experiment: Toxicity in VEGFA-stimulated mouse highly metastatic LLC cells xenografted C57BL/6 mouse assessed as lethargy at 0.5 to 5 mg/kg, sc qd for 7 days; type: organism-based; set-up: dose 0.5-5 mg/kg, route subcutaneous; conditions: in vivo, 168 h
# [24] = tested on: Lewis lung carcinoma cell line; experiment: Antitumor activity against VEGFA-stimulated mouse highly metastatic LLC cells xenografted in C57BL/6 mouse assessed as tumor growth inhibition at 0.5 mg/kg, […] relative to control; type: functional; conditions: sc, 432 h, route subcutaneous, read-out: TGI
# [25] = tested on: Lewis lung carcinoma cell line; experiment: Antiangiogenic activity against VEGFA-stimulated mouse highly metastatic LLC cells xenografted in C57BL/6 mouse assessed as reduction of vessel formation at 0.5 mg/kg, sc qd for 7 days relative to control; type: functional; set-up: scale not given: the % may be the effect or the level left; conditions: route subcutaneous; procedure, shortened: as §4
# HUVEC [26] = experiment: Inhibition of VEGFA-stimulated PGE2 production in HUVEC at 5 to 20 uM after 24 hrs by ELISA; type: functional, cell-based; conditions: Homo sapiens
# Mus musculus [27] = experiment: Toxicity in VEGFA-stimulated mouse highly metastatic LLC cells xenografted C57BL/6 mouse assessed as mortality at 0.5 to 5 mg/kg, sc qd for 18 days; type: organism-based; set-up: dose 0.5-5 mg/kg, route subcutaneous; conditions: in vivo, 432 h; procedure, shortened: as §3
# [28] = Cytotoxicity against HUVEC assessed as cell viability at 1 uM after 48 hrs by MTT assay relative to control; type: cell-based; conditions: human, HUVEC cells; read-out: Activity; procedure, shortened: as §1
# HUVEC [29] = experiment: Down regulation of VEGF-A expression in VEGFA-stimulated HUVEC at 5 to 20 uM after 24 hrs by Western blot analysis; type: functional, cell-based; conditions: Homo sapiens
# [30] = Cytotoxicity against HUVEC assessed as cell viability at 5 uM after 48 hrs by MTT assay relative to control; type: cell-based; conditions: human, HUVEC cells; read-out: Activity; procedure, shortened: as §1
# HUVEC [31] = experiment: Down regulation of VEGF-A expression in HUVEC at 5 to 20 uM after 24 hrs by Western blot analysis; type: functional, cell-based; conditions: Homo sapiens
# [32] = tested on: Lewis lung carcinoma cell line; experiment: Antitumor activity against VEGFA-stimulated mouse highly metastatic LLC cells xenografted in C57BL/6 mouse assessed as reduction of tumor weight at 5 mg/kg, […] relative to control; type: functional; set-up: scale not given: the % may be the effect or the level left; conditions: route subcutaneous
# HUVEC [33] = experiment: Down regulation of VEGFA-stimulated VEGF-A expression in HUVEC at 5 to 20 uM after 24 hrs by Western blot analysis in presence of p38 inhibitor SB203580; type: functional, cell-based; conditions: Homo sapiens
# HUVEC [34] = experiment: Down regulation of VEGFA-stimulated COX2 expression in HUVEC at 5 to 20 uM after 24 hrs by Western blot analysis in presence of p38 inhibitor SB203580; type: functional, cell-based; conditions: Homo sapiens
structure (smiles),measurement,setting,value
CC[C@H](C)[C@H](NC(=O)CN)C(=O)NCC(=O)N[C@@H](C)C(=O)N[C@H](C(=O)N[C@@H](CC(C)C)C(=O)N[C@@H](CCCCN)C(=O)N[C@H](C(=O)N[C@@H](CC(C)C)C(=O)N[C@H](C(=O)N[C@H](C(=O)NCC(=O)N[C@@H](CC(C)C)C(=O)N1CCC[C@H]1C(=O)N[C@@H](C)C(=O)N[C@@H](CC(C)C)C(=O)N[C@H](C(=O)N[C@@H](CO)C(=O)N[C@@H](Cc1c[nH]c2ccccc12)C(=O)N[C@H](C(=O)N[C@@H](CCCCN)C(=O)N[C@@H](CCCNC(=N)N)C(=O)N[C@@H](CCCCN)C(=O)N[C@@H](CCCNC(=N)N)C(=O)N[C@@H](CCC(N)=O)C(=O)N[C@@H](CCC(N)=O)C(N)=O)[C@@H](C)CC)[C@@H](C)CC)[C@@H](C)O)[C@@H](C)O)C(C)C)C(C)C [MELITTIN],"viability at 48 h, 10 µM",[1],99.4%
same,Activity,HUVEC [2],Active
same,"viability at 48 h, 40 µM",[3],96.5%
same,Activity,HUVEC [4],inactive
same,Activity,HUVEC [5],Active
same,Activity,[6],60%
same,inhibition,HUVEC [7],Active
same,inhibition,[8],Dose-dependent effect
same,Activity,[9],inactive
same,Activity,Mus musculus [10],Non-toxic
same,Activity,Mus musculus [11],Non-toxic
same,IC50,HUVEC [12],13 µM
same,inhibition,HUVEC [12],Dose-dependent effect
same,Activity,Mus musculus [13],Non-toxic
same,inhibition in vivo at 5 mg/kg,[14],57%
same,Activity,[15],Dose-dependent effect
same,inhibition,[16],Active
same,"viability at 48 h, 20 µM",[17],98.5%
same,Activity,HUVEC [18],inactive
same,IC50,HUVEC [19],18 µM
same,inhibition,HUVEC [19],Dose-dependent effect
same,Activity,[20],59%
same,Activity,Mus musculus [21],Non-toxic
same,Activity,Mus musculus [22],Non-toxic
same,Activity,Mus musculus [23],Non-toxic
same,inhibition in vivo at 0.5 mg/kg,[24],25%
same,Activity,[25],52%
same,inhibition,HUVEC [26],Active
same,Activity,Mus musculus [27],Non-toxic
same,"viability at 48 h, 1 µM",[28],104%
same,Activity,HUVEC [29],Active
same,"viability at 48 h, 5 µM",[30],98.9%
same,Activity,HUVEC [31],inactive
same,Activity,[32],91%
same,Activity,HUVEC [33],inactive
same,Activity,HUVEC [34],inactive
CS(=O)(=O)Nc1ccc([N+](=O)[O-])cc1OC1CCCCC1 [NS-398],inhibition,HUVEC [12],Active
same,inhibition in vivo at 5 mg/kg,[14],42%
same,inhibition,HUVEC [19],Active
same,Activity,[20],22%
